High-throughput results deposited in PubChem by several laboratories.
Neddyl block: inhibitors of cullin neddylation, primary screen, biochemical, TR-FRET, uHTS, NAE and Ubc12 | NEDD8-conjugating enzyme Ubc12 (Homo sapiens) + NEDD8-activating enzyme E1 regulatory … | inhibition, % at 25 µM | hit rate 0.58% among 360,000; in the data active = inhibition above about 36%
UBC9 SUMO inh: inhibitors of in vitro SUMOylation cascade, primary screen, biochemical, HTRF, uHTS | HTRF SUMOylation assay, SAE1/SAE2 + UBC9 | AID 2006, 2009 | hit rate 0.36% among 290,000 | SUMO-conjugating enzyme UBC9 (Homo sapiens), P63279 | inhibition, % at 35 µM; in the data active = inhibition above about 50%, passing the limit was not always enough
Target sequence (P63279 whole entry, looked up): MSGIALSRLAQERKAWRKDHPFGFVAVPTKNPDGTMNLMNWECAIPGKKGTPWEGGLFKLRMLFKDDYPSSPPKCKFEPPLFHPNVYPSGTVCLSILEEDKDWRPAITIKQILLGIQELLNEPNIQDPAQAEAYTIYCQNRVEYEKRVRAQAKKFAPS
UCH37 inh: inhibitors of human UCH37 deubiquitinase, primary screen, biochemical, Ub-AMC cleavage, fluorescence | AID 588478, 2011 | inhibition, % (concentration not given with the values) | hit rate 0.33% among 330,000 | Ubiquitin carboxyl-terminal hydrolase isozyme L5 (Homo sapiens), Q9Y5K5 | purified proteasome/UCH37;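 active = mean inhibition over replicate wells above about 20%, limit read from the data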;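 note: 0% = compound-free wells with enzyme and 100% = wells lacking proteasome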
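Material: human UCH37 enzyme supplied as purified proteasome complex / Amount: 0.15 nM proteasome as dispensed / Buffer or medium: pH 7.4 Tris-HCl (50 mM) with ovalbumin, ATP-MgCl2, DTT / Times: preincubation 30 min, reaction 25 min, room temperature / Technique: AMC fluorescence from Ub-AMC cleavage, excitation 355 nm, emission 460 nm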
CTSL1 counter: Fasciola hepatica cathepsin L1 inhibitors, primary screen, counter-screen for PFM18AAP inhibitor project, biochemical, QFRET, fluorogenic peptide substrate; recombinant F. hepatica cathepsin L1, Z-Leu-Arg-MCA fluorescence; inhibition, % at 5.96 µM; hit rate 0.49% among 300,000;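 active = inhibition above the mean of all tested compounds plus 3 SD, set per screening campaign, cut at about 17% in these data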;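 note: 0% = plate median of test compound wells and 100% = 1 µM Z-Phe-Ala-diazomethylketone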
Neddyl inh conf: blockade of NEDD8 conjugation to cullin – biochemical, TR-FRET, single concentration, confirmation; shares compounds with Neddyl block; TR-FRET cullin neddylation biochemical assay; calls only at 25 µM; hit rate 13% among 1,800; in the data active = inhibition above about 40%;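 note: neddylation substrate is the cullin 1 ring ligase complex with SKP2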
An asterisk follows results filed as active; i = inactive; u = inconclusive; x = no result shown; + = active, no number. A selection: hits, their analogues and other compounds. The true share with any hit is near 1.4%.

SMILES	Neddyl block	UBC9 SUMO inh	UCH37 inh	CTSL1 counter	Neddyl inh conf
CC(Oc1ccccc1F)c1ccnc2nc(/N=C/N(C)C)nn12 (stereo not given)	47.1*	20.5	x	5.2	i
CCc1ccc(C=c2sc(=CC(=O)C(C)(C)C)[nH]c2=O)cc1	x	x	5.6	x	x
Cc1cccc(OCCOc2ccc(C=NNC(=O)Cc3nnc(N)s3)cc2)c1	x	x	2.5	x	x
O=[N+]([O-])c1cccc(S(=O)(=O)NN=Cc2ccc3c(c2)OCO3)c1	x	x	5.4	x	x
COc1ccc(NC(=O)CN(C)C(=O)/C=C/c2cn(-c3ccccc3)nc2-c2cccs2)cc1	44.3*	x	-26.1	-1.7	i
Cc1ccnc(N2C(=O)c3cccc4c([N+](=O)[O-])ccc(c34)C2=O)c1	44.6*	15.2	-60.4	-0.1	x
Cc1ccc(C)c(C=NNC(=S)NC(C)C)c1	x	x	-5.8	x	x
CC[C@@H](C)[C@H](NC(=O)OCc1ccccc1)c1nnc([C@@H](NC(=O)OCc2ccccc2)[C@@H](C)CC)o1	-9.0	9.2	-0.3	10.4	x
COc1ccc(-c2cc(C(=O)N3CC4(C)CC3CC(C)(C)C4)no2)cc1OC (stereo not given)	18.3	-3.4	1.3	17.3*	x
CCCn1c(=O)[nH]c(=O)c2c1nc(-c1ccc(OC(F)F)c(OC)c1)n2CCOC	39.0*	21.9	1.1	6.0	i
CCOc1ccc(NC(=S)N2CCN(c3ccc(N4CCOCC4)nn3)CC2)cc1	42.4*	28.5	-129.3	2.2	i
N#Cc1cc(N2CCOCC2)nc2ccccc12	36.2*	9.5	-26.0	2.6	i
O=C(Nc1ccccc1-c1nc2ccccc2s1)c1ccco1	-43.5	u	4.3	-5.0	x
Cc1ccc(/C=C/C(=O)NCc2cccs2)cc1	-5.9	-0.2	3.9	4.8	x
C=C(C)C1CC=C(C)C(=NNC(=O)CNc2ccccc2OC)C1 (stereo not given)	x	x	1.5	x	x
O=C(COc1ccc2c3c(c(=O)oc2c1)CCCC3)NCCCN1CCOCC1	41.1*	3.9	-23.7	4.2	i
Nc1ccc(C(=O)N/N=C/c2cn(Cc3ccccc3)c3ccccc23)cc1	41.4*	-26.5	x	x	i
CCOC(=O)C1=C(C)Nc2sc(C(=O)c3ccc(OC)cc3)c(N)c2C1c1ccc(C(=O)OC)cc1 (stereo not given)	29.8	4.2	-50.2	2.6	x
Cn1c2ccc(F)cc2c2ncn(CCCN(CCO)CCO)c(=O)c21	37.9*	5.2	-118.4	0.2	i
CCO[C@H]1c2c(ccc3ccc(=O)oc23)OC(C)(C)[C@H]1O	35.4*	x	-17.3	x	i
COC(=O)COc1ccc(S(=O)(=O)NCCC2=CCCCC2)cc1	-1.9	-2.6	0.4	-1.8	x
Cc1cc(C)n2c3c(c(C#N)c2n1)CCCC3	40.9*	14.4	-29.4	3.4	i
CCCCCNC(=O)C(c1ccncc1)n1c(=O)c(-c2ccccc2)nc2ccccc21 (stereo not given)	45.3*	x	x	x	i
O=C1CSC(c2cn(-c3ccccc3)nc2-c2cc3ccccc3oc2=O)N1Cc1cccnc1 (stereo not given)	41.6*	7.9	-15.4	-3.0	i
CCOC(=O)NN=C/C=C/c1ccccc1	x	x	2.3	x	x
SMILES	Neddyl block	UBC9 SUMO inh	UCH37 inh	CTSL1 counter	Neddyl inh conf
O=C(CCN1CCOCC1)NN=Cc1cc([N+](=O)[O-])ccc1OC(F)F	x	x	-1.0	x	x
CCOC(=O)c1c(-c2ccc(OC)cc2)csc1N=CN(C)C	x	x	7.1	x	x
COC(=O)c1cc(S(=O)(=O)N2CCOCC2)c(Cl)cc1N1CCOCC1	4.4	-7.1	6.4	0.5	x
NCC[C@H](O)C(=O)N[C@@H]1C[C@H](N)[C@@H](O[C@H]2O[C@H](CN)[C@@H](O)[C@H](O)[C@H]2O)[C@H](O)[C@H]1O[C@H]1O[C@H](CO)[C@@H](O)[C@H](N)[C@H]1O	2.0	70.9*	x	x	x
CCOC(=O)/C=c1\s/c(=C\c2ccc(C(=O)OC)cc2)c(=O)n1CC(=O)Nc1ccccc1	40.3*	16.0	x	-2.9	i
CCCOc1ccc(C(=O)NNC(=S)NC(=O)c2ccco2)cc1	59.4*	-27.9	4.8	15.6	x
COc1ccc(-c2sc(Nc3cccc4ccccc34)n[n+]2C)c(C)c1C	31.9*	x	-3.5	x	i
OCC(Cc1ccccc1)Nc1c2ccccc2nc2ccccc12 (stereo not given)	43.5*	5.6	-22.7	0.4	x
CCOc1ccc2ccccc2c1C=NNC(=O)c1cc(C)[nH]n1	x	x	-1.1	x	x
